Data as given in ChEMBL document CHEMBL1153529, “Synthesis of fluorinated brassinosteroids based on alkene cross-metathesis and preliminary biological assessment” (J Med Chem, 2009).
Calls of active or inactive are those of the source. The calls are words filed in the database; no cut-off is given here.

What was measured:
[1] = species on record: Rattus norvegicus; assay: Displacement of [35S]tert-butylbicyclo[ 2.2.2]phosphorothionate from GABAA receptor in Wistar rat brain membrane at 100 nM relative to control; assay type: cell membranes
Outline: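 Membranes from male Wistar rat brain incubated 1 h at 37 °C with 2 nM [35S]TBPS and test compound at 100 nM. Binding expressed as % of buffer-only control samples. Mean ± SD of triplicates or quadruplicates. Kruskal-Wallis global test, then Mann-Whitney-Wilcoxon against control.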

[2] = species on record: Rattus norvegicus; assay: Inhibition of [35S]tert-butylbicyclo[ 2.2.2]phosphorothionate binding to GABAA receptor in Wistar rat brain membrane relative to control; assay type: cell membranes
Outline: (§1)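 Male Wistar rat brain membranes incubated 1 h at 37 °C with 2 nM [35S]TBPS and compound at 1 nM to 10 μM, in duplicates. IC50 estimated as the steroid concentration giving half-maximal inhibition of binding. Imax is the maximal suppression of binding.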

[3] = Inhibition of [35S]tert-butylbicyclo[ 2.2.2]phosphorothionate binding to GABAA receptor in Wistar rat brain membrane; assay type: cell membranes; outline: as §1
[4] = system: Phaseolus vulgaris; assay: Brassinolide type activity in Phaseolus Vulgaris L., cv. Pinto assessed as difference of prolongation of second internode at 1 pmol/L by second-internode bioassay relative to control; assay type: functional
Outline: (§2)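 Bean second-internode bioassay. Compound applied in lanolin; second-internode length measured 5 days after application. Activity taken as the difference in internode prolongation (mm) between treated and control plants. Reported concentrations were 10^-10, 10^-7 and 10^-12 mol/L. Mean ± SD.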

[5] = system: CCRF-CEM; assay: Cytotoxicity against human CEM cells after 72 hrs by calcein-AM assay; assay type: functional, cell-based
Outline: (§3)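 Human normal fibroblast BJ, T-lymphoblastic leukemia CEM and breast carcinoma MCF-7 cells exposed for 72 h to six serial 4-fold dilutions of compound. Surviving cell proportion read by calcein-AM assay and IC50 calculated. Mean ± SD of three independent experiments, each in triplicate. 28-Homocastasterone served as positive control.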

[6] = system: MCF7; assay: Cytotoxicity against human MCF7 cells after 72 hrs by calcein-AM assay; assay type: functional, cell-based; details: MCF7, 72 h; outline: as §3
[7] = system: Phaseolus vulgaris; assay: Brassinolide type activity in Phaseolus Vulgaris L., cv. Pinto assessed as difference of prolongation of second internode at 0.1 umol/L by second-internode bioassay relative to control; assay type: functional; outline: as §2
[8] = system: BJ; assay: Cytotoxicity against human BJ cells after 72 hrs by calcein-AM assay; assay type: cell-based; outline: as §3

Compound | Activity [1] | Imax [2] | IC50 [3] | Activity [4] | IC50 [5] | IC50 [6] | Activity [7] | Activity [8]
CC(=O)[C@H]1CC[C@H]2[C@@H]3CC[C@H]4C[C@H](O)CC[C@]4(C)[C@H]3CC[C@]12C [BREXANOLONE] | 56.2% | 79% | 0.08 µM | – | – | – | – | –
C[C@H]([C@@H](O)[C@H](O)CC(F)(C(F)(F)F)C(F)(F)F)[C@H]1CC[C@H]2[C@@H]3COC(=O)[C@H]4C[C@H](O)[C@H](O)C[C@]4(C)[C@H]3CC[C@]12C | 56.6% | 59.4% | 0.1 µM | 10.7 mm | > 50 µM | > 50 µM | 15.9 mm | Non-toxic
C[C@H]([C@@H](O)[C@H](O)CC(F)(C(F)(F)F)C(F)(F)F)[C@H]1CC[C@H]2[C@@H]3CC(=O)C4C[C@H](O)[C@H](O)C[C@]4(C)[C@H]3CC[C@]12C (some centres undefined) | – | – | – | – | > 50 µM | > 50 µM | – | Non-toxic
C[C@H]([C@@H](O)[C@H](O)CC(F)(F)C(F)(F)C(F)(F)C(F)(F)C(F)(F)C(F)(F)F)[C@H]1CC[C@H]2[C@@H]3COC(=O)[C@H]4C[C@H](O)[C@H](O)C[C@]4(C)[C@H]3CC[C@]12C | 47.2% | 57.9% | 0.9 µM | – | > 50 µM | > 50 µM | – | Non-toxic
CC[C@@H](C(C)C)[C@@H](O)[C@H](O)[C@@H](C)[C@H]1CC[C@H]2[C@@H]3CC(=O)[C@H]4C[C@H](O)[C@H](O)C[C@]4(C)[C@H]3CC[C@]12C | – | – | – | – | 13 µM | > 50 µM | – | Non-toxic
C[C@H]([C@@H](O)[C@H](O)CC(F)(F)C(F)(F)C(F)(F)F)[C@H]1CC[C@H]2[C@@H]3COC(=O)[C@H]4C[C@H](O)[C@H](O)C[C@]4(C)[C@H]3CC[C@]12C | 95.1% | – | – | – | > 50 µM | > 50 µM | Active | Non-toxic
CC(C(O)C(O)CC(F)(F)C(F)(F)C(F)(F)C(F)(F)C(F)(F)C(F)(F)F)C1CCC2C3CC(=O)C4CC(O)C(O)CC4(C)C3CCC12C (centres undefined) | – | – | – | – | > 50 µM | > 50 µM | – | Non-toxic
CC(C(O)C(O)CC(F)(F)C(F)(F)C(F)(F)F)C1CCC2C3CC(=O)C4CC(O)C(O)CC4(C)C3CCC12C (centres undefined) | – | – | – | – | 35.3 µM | 48.2 µM | – | Non-toxic
